These results are taken from ChEMBL document CHEMBL3751842, “Novel triazolothiadiazines act as potent anticancer agents in liver cancer cells through Akt and ASK-1 proteins” (Bioorg Med Chem, 2016).

Usually IC50 stands for the concentration that inhibits the measured activity by half.

Calls of active or inactive are those of the source. The rule behind the calls is not given here.

Assay [1] has as its system Huh-7. The assay is described as follows: Induction of apoptosis in human HuH7 cells assessed as nuclear condensation at 10 uM after 48 hrs by Hoechst 33258 staining-based immunofluorescence microscopy. It counts as functional, cell-based. The method in brief:
(§1)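 Cells on coverslips were incubated overnight, then treated with 10 µM compound or DMSO for 48 h. They were washed in ice-cold PBS, fixed in cold methanol for 10 min, and stained with 1 µg/mL Hoechst 33258 for 5 min in the dark. Nuclei were examined by fluorescence microscopy with a 40x objective.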

Assay [2] has as its system Huh-7. The assay can be described thus: Induction of apoptosis in human HuH7 cells assessed as horseshoe nuclear structure at 10 uM after 48 hrs by Hoechst 33258 staining-based immunofluorescence microscopy. The class given is functional, cell-based. The method in brief: as §1
Assay [3] has as its system Huh-7. The assay can be described thus: Cytotoxicity against human HuH7 cells assessed as cell impedance at IC25 to IC100 measured every 30 mins for 72 hrs by RT-CES assay. It counts as functional, cell-based. As to conditions: TDE = time-dependent effect. The method in brief: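 Huh7 cells were seeded at 1000–5000 cells/well on electrode plates. […] Impedance was read as cell index every 10 min for the first 24 h, then every 30 min, over 72 h. Data were normalized to DMSO; inhibition (%) = [1 − (CI treated/CI DMSO)] × 100. Each experiment was run at least three times.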

Assay [4] in a line: Cytotoxicity against human HuH7 cells assessed as growth inhibition after 72 hrs by sulforhodamine B assay. It counts as functional, cell-based, Huh-7. The note with it: Homo sapiens, Huh-7, 72 h; read-out: IC50. The method in brief:
(§2)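 Cells were grown at 37°C, 5% CO2 in DMEM with 10% FBS. They were seeded at 1000–3000 cells/well, grown 24 h, then exposed to compound at 2.5–40 µM for 72 h. Cells were fixed in 10% TCA for 1 h at 4°C, stained with 0.4% SRB in 1% acetic acid for 10 min, and the dye solubilized in 10 mM Tris. Absorbance was read at 515 nm; runs were in triplicate; IC50 was calculated, with fits of R2 0.8–1 accepted.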

Assay [5] has as its system MCF7. The assay can be described thus: Cytotoxicity against human MCF7 cells assessed as growth inhibition after 72 hrs by sulforhodamine B assay. As to conditions: Homo sapiens, MCF7, 72 h; read-out: IC50. It counts as functional, cell-based. The procedure, abridged:
as §2
A general note: The SRB assay estimates cell density from bound dye.

Assay [6] in a line: Cytotoxicity against human HCT116 cells assessed as growth inhibition after 72 hrs by sulforhodamine B assay. The class given is functional, cell-based, HCT-116. The note with it: Homo sapiens, HCT-116, 72 h; read-out: IC50. The method in brief:
as §2

Assay [7] is described as follows: Cytotoxicity against human Mahlavu cells assessed as growth inhibition after 72 hrs by sulforhodamine B assay. It counts as functional, cell-based. As to conditions: Homo sapiens, Mahlavu, 72 h; read-out: IC50. The method in brief:
as §2

Assay [8] is described as follows: Cytotoxicity against human FOCUS cells assessed as growth inhibition after 72 hrs by sulforhodamine B assay. The class given is functional, cell-based. The note with it: Homo sapiens, FOCUS, 72 h; read-out: IC50. The method in brief:
as §2

The nature of assay [9]: Cytotoxicity against human SNU475 cells assessed as growth inhibition after 72 hrs by sulforhodamine B assay. The note with it: Homo sapiens, SNU-475, 72 h; read-out: IC50. It counts as functional, cell-based, SNU-475. The procedure, abridged: as §2
Assay [10] has as its system HepG2. The assay is described as follows: Cytotoxicity against human HepG2 cells assessed as growth inhibition after 72 hrs by sulforhodamine B assay. The class given is functional, cell-based. The note with it: Homo sapiens, HepG2, 72 h; read-out: IC50. The procedure, abridged: as §2
The nature of assay [11]: Cytotoxicity against human Hep3B cells assessed as growth inhibition after 72 hrs by sulforhodamine B assay. It counts as functional, cell-based, Hep 3B2. As to conditions: Homo sapiens, Hep3B, 72 h; read-out: IC50. The procedure, abridged: as §2
Assay [12] deals with Huh-7. The assay is described as follows: Induction of cell cycle arrest in human HuH7 cells assessed as accumulation at subG1 phase at 10 uM after 24 to 48 hrs by propidium iodide staining based FACS analysis. The class given is functional. The method in brief:
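Huh7 cells were seeded at 300,000 per 100-mm dish. After 24 h they were treated with 10 µM compound or DMSO for 24 h and 48 h. Cells were trypsinized, fixed in ice-cold 70% ethanol and stored at −20 °C. They were then stained with propidium iodide and cell-cycle distribution, including SubG1, was read by flow cytometry.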
Background: A flow cytometer gives signals particle by particle.

For `CC(c1ccc(-c2ccccc2)c(F)c1)c1nnc2n1N=C(c1ccc(Cl)cc1Cl)CS2` (stereo not drawn), the outcome in [1] and in assay [2] was Active. For the same compound, the Activity entry in [3] was “tde”. In addition, the IC50 in assay [4] was determined as 3.7 µM; in assay [5], 7.6 µM; in assay [6], 6.9 µM; in [7], 6.6 µM; in [8], 5.4 µM; in assay [9] it was 4.7 µM. Moreover, the IC50 in assay [10] worked out at 8.6 µM; in assay [11], 4.2 µM.
With `COc1ccc(C2=Nn3c(nnc3C(C)c3ccc(-c4ccccc4)c(F)c3)SC2)cc1` (stereo not drawn), the outcome in assay [1], in assay [12] and in assay [2] was Active. Moreover, the Activity entry in assay [3] is “tde”. For the same compound, the IC50 came out at 4.3 µM in [4]; 2.6 µM in [5]; 4.4 µM in assay [6]; 5.8 µM in assay [7]; 4.4 µM in [8]; 6.7 µM in [9]. For the same compound, the IC50 in assay [10] amounted to 4.2 µM; in assay [11] it was 3.5 µM.
On to `CC(c1ccc(-c2ccccc2)c(F)c1)c1nnc2n1N=C(c1ccc(Cl)cc1)CS2` (stereo not drawn), for which the outcome in assay [1], in assay [12] and in [2] was Active. Besides, in [3], the Activity result was “tde”. In addition, the IC50 worked out at 3.9 µM in assay [4]; 8.7 µM in assay [5]; 7.8 µM in assay [6]; 6.1 µM in assay [7]; 5 µM in [8]; 3.8 µM in [9]. Moreover, the IC50 came out at 6.7 µM in assay [10] and 3.8 µM in assay [11].
Consider `CC(C)Cc1ccc(C(C)c2nnc3n2N=C(c2ccc(Br)cc2)CS3)cc1` (stereo not drawn), for which the result in assay [1], in assay [12] and in [2] was Active. Also, the Activity entry in [3] was “tde”. In addition, the IC50 came out at 4.9 µM in assay [4]; 9.4 µM in [5]; 7.1 µM in [6]; 8.9 µM in [7]; 5.9 µM in assay [8]; 10.1 µM in [9]. For the same compound, the IC50 in assay [10] was found to be 6.4 µM; in [11] it was 8.3 µM.
With `CC(C)Cc1ccc(C(C)c2nnc3n2N=C(c2ccc(OC(F)(F)F)cc2)CS3)cc1` (stereo not drawn), the outcome in [1] and in assay [2] was Active. In addition, in [3], the Activity result was “tde”. The IC50 in assay [4] was 3.6 µM; in [5], 1.1 µM; in assay [6] it was 3 µM; in assay [7] it was 9.1 µM; in assay [8] it was 8.8 µM; in assay [9], 6.8 µM. Further, the IC50 came to 9.7 µM in [10] and 6.4 µM in [11].
